Measured values as given in ChEMBL document CHEMBL1135780, “6-Chloro-3-alkylamino-4H-thieno[3,2-e]-1,2,4-thiadiazine 1,1-dioxide derivatives potently and selectively activate ATP sensitive potassium channels of pancreatic beta-cells” (J Med Chem, 2002).
pEC50, pIC50: −log10 of the molar value.

Assays:
Beta-TC6 [1] = assay: Percentage insulin release in vitro in beta-TC6 cells; format: functional; details: Mus musculus
Outline: (§1)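 βTC6 cells, 5 × 10⁴/well, grown 3 days in DMEM + 10% FCS, 11 mM glucose, 20 mM Hepes. Washed twice in NN buffer with 0.1% BSA, preincubated 60 min, then 3 h with 22 mM glucose, 0.1 mM IBMX and serial compound dilutions. Insulin in supernatant measured by in-house ELISA (guinea pig anti-insulin, rat insulin standard). Reference compound as positive control.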

Beta-TC6 [2] = assay: Ability to inhibit the release of insulin from the mouse beta-TC6 cell line; format: functional, cell-based; outline: as §1
Rattus norvegicus [3] = organism: Rattus norvegicus; assay: Maximum change in MAP in rat; format: functional
Outline: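 Anaesthetized male Sprague–Dawley rats given 3 mg/kg iv bolus (0.3 mg/kg for one compound) in 0.15% NaOH/saline via jugular cannula. Maximal percent change in mean arterial pressure over 5 min after dosing; mean ± SEM, 2–4 animals.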

[4] = Changes in potassium fluxes assessed in the glucose responsive insulin-producing murine cell line beta-TC3; format: functional, cell-based, Mus musculus
Outline: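 βTC3 membrane potential read as DiBAC4(3) fluorescence at 0.01, 0.1, 1, 10 and 100 µM, four wells each. Signal normalized to each well's initial value and expressed as fractional fluorescence change over 45 min incubation. EC50 from four-parameter nonlinear fit; mean ± SEM of at least three independent experiments.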

Rattus norvegicus [5] = organism: Rattus norvegicus; assay: Vasodilation effects on Wistar rat mesenteric arteries precontracted with phenylephrine; format: functional
Rattus norvegicus [6] = organism: Rattus norvegicus; assay: Maximum reduction in plasma insulin in rat; format: functional
Outline: (§2)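 Postprandial male Sprague–Dawley rats, 280–320 g, under Hypnorm/Dormicum at 37 °C. 3 mg/kg iv bolus over 20 s via jugular cannula (0.3 mg/kg for one compound), dissolved in 0.15% NaOH and saline. Blood taken every 5–10 min from 15 min pre- to 30 min postinjection. Plasma insulin by ELISA, as % reduction from pre-dose level. 2–4 animals.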

Rattus norvegicus [7] = organism: Rattus norvegicus; assay: Reduction in plasma insulin in 30 min post-injection in rat; format: functional; parameters: concentration or dose not given beside the values; outline: as §2
Rattus norvegicus [8] = organism: Rattus norvegicus; assay: Inhibition of glucose-stimulated insulin release from Wistar rat islets; format: functional
Outline: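 Isolated rat islets held overnight in RPMI, 10% FCS, 11 mM glucose, then 10 islets/well overnight in DMEM, 10% FCS, 3 mM glucose. Run like the βTC6 assay (60 min NN buffer preincubation, 3 h with 22 mM glucose and serial dilutions) without IBMX. Insulin by in-house ELISA.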

Rattus norvegicus [9] = organism: Rattus norvegicus; assay: Ability to relax phenylephrine-contracted rat aorta rings; format: functional
[10] = target: T1, Sulfonylurea receptor 1, Kir6.2 (Homo sapiens, UniProt Q09428+Q14654); assay: Inhibition of [3H]glibenclamide binding to HEK293 cells co-expressing human Sulfonylurea receptor SUR1 and Inward rectifier K+ channel Kir6.2 without ATP; format: cell-based
[11] = Half life after oral administration to Sprague-Dawley rats; format: ADME, organism-based; details: rat, in vivo
Outline: (§3)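 Cassette dosing, two compounds per cassette, in Sprague–Dawley rats of about 180 g, n = 2. iv doses 0.5 or 0.89 mg/kg; oral doses 1.89 or 2.0 mg/kg. Vehicle 0.1 M potassium phosphate pH 8.0, or PEG 300 based. Heart-puncture sampling, one rat per point. Plasma levels by LC/MS/MS; noncompartmental analysis.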

[12] = Oral bioavailability in rat (Sprague-Dawley); format: ADME, organism-based; details: in vivo; for bioavailability: Sprague-Dawley; outline: as §3
[13] = target: T1, Sulfonylurea receptor 1, Kir6.2; assay: Inhibition of [3H]glibenclamide binding to HEK293 cells co-expressing human Sulfonylurea receptor SUR1 and Inward rectifier K+ channel Kir6.2 at low affinity state with 2 mM MgATP; format: cell-based
[14] = target: T1, Sulfonylurea receptor 1, Kir6.2; assay: Inhibition of [3H]glibenclamide binding to HEK293 cells co-expressing human Sulfonylurea receptor SUR1 and Inward rectifier K+ channel Kir6.2 at high affinity state with 2 mM MgATP; format: cell-based
Beta-TC6 [15] = assay: Maximum inhibition of glucose stimulated insulin release from mouse beta-TC6 cells at 10 uM in vitro.; format: functional
Rattus norvegicus [16] = organism: Rattus norvegicus; assay: Effective concentration required for relaxation of rat aorta rings; format: functional

T1 sequence (Q14654 whole entry): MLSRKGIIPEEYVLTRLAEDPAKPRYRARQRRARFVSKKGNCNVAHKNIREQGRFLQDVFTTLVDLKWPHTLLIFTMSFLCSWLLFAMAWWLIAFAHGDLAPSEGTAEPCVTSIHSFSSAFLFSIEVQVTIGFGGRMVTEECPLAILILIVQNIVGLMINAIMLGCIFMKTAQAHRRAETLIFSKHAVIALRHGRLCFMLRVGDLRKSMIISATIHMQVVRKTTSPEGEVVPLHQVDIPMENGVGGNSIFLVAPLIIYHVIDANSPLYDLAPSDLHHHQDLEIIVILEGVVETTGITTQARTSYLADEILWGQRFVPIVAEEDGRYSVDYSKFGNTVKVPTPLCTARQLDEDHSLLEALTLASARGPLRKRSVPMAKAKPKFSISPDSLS
T1 sequence (Q09428 whole entry): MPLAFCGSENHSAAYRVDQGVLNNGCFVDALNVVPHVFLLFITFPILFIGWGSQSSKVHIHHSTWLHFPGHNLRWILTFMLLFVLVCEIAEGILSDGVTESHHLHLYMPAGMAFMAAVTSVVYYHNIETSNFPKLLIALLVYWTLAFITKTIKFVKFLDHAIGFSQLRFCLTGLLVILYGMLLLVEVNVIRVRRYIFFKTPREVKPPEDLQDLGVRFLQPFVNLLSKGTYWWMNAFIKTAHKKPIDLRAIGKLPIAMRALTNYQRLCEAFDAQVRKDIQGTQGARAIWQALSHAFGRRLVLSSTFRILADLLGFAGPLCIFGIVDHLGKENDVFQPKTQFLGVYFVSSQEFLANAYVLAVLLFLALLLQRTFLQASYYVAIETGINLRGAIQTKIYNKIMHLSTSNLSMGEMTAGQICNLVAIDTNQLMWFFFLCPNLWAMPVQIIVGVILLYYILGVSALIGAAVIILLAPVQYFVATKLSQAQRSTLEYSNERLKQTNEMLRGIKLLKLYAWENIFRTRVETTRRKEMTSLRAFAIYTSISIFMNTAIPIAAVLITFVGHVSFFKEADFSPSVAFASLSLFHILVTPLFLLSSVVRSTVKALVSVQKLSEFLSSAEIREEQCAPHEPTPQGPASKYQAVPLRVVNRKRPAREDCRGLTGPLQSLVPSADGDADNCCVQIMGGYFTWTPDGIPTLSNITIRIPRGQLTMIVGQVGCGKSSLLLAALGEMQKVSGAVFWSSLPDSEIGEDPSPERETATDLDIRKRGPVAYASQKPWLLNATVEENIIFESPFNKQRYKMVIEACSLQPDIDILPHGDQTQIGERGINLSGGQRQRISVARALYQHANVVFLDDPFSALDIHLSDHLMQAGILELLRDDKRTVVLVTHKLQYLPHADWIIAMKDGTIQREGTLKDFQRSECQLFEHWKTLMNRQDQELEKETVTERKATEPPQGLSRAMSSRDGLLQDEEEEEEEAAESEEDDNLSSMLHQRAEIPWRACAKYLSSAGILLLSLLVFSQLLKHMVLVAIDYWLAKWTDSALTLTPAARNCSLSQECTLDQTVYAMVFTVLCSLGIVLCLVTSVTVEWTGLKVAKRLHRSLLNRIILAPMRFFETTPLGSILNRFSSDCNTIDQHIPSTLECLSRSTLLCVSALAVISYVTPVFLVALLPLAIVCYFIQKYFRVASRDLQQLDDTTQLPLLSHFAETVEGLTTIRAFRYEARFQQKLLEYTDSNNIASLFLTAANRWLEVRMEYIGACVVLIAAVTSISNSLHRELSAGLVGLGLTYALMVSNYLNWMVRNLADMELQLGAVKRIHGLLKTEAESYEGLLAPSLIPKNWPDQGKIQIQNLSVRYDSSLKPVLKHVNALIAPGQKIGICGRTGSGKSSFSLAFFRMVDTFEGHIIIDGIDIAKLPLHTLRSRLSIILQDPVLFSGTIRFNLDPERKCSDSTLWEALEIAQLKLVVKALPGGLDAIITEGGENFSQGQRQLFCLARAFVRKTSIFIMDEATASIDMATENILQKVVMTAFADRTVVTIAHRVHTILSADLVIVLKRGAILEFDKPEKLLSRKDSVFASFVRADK

| Compound | pIC50 (Beta-TC6 [2]) | pEC50 [4] | pEC50 (Rattus norvegicus [5]) | pIC50 (Rattus norvegicus [8]) | pEC50 (Rattus norvegicus [9]) | pIC50 [10] | half-life [11] [h] | bioavailability [12] [%] | pIC50 [13] | pIC50 [14] | pEC50 (Rattus norvegicus [16]) | F [12] [%] | Emax (Beta-TC6 [1]) [%] | Change (Rattus norvegicus [3]) [%] | Reduction (Rattus norvegicus [6]) [%] | Reduction (Rattus norvegicus [7]) [%] | Emax at 10 µM (Beta-TC6 [15]) [%] |
| --- | --- | --- | --- | --- | --- | --- | --- | --- | --- | --- | --- | --- | --- | --- | --- | --- | --- |
| O=S1(=O)NC(NC2CCCC2)=Nc2cc(Cl)sc21 | 5.94 | 6.40 | 4.97 | 6.36 | < 3.52 | – | – | – | – | – | – | – | 67 | 29 | 99 | 22 | – |
| O=S1(=O)NC(NC2CCC2)=Nc2cc(Cl)sc21 | 6.31 | 5.85 | 4.41 | 7.30 | 4.57 | 3.03 | 1.88 | 49 | 3.84 | 6.92 | – | – | 78 | 5 | 100 | 100 | – |
| O=S1(=O)NC(NC2CC2)=Nc2cc(Cl)sc21 | 5.13 | < 4.52 | – | – | 4.55 | – | – | – | – | – | – | – | – | – | – | – | 37 |
| CCCCCCCCNC1=NS(=O)(=O)c2sc(Cl)cc2N1 | 5.82 | 6.30 | – | – | 3.75 | – | – | – | – | – | – | – | – | – | – | – | 76 |
| CC1(NC2=NS(=O)(=O)c3sc(Cl)cc3N2)CCCCC1 | 5.27 | 6.00 | – | – | 5.85 | – | – | – | – | – | – | – | – | – | – | – | 62 |
| CC(C)[C@H](C)NC1=NS(=O)(=O)c2sc(Cl)cc2N1 | 6.25 | 4.85 | – | – | < 3.52 | – | – | – | – | – | – | – | – | – | – | – | 80 |
| CC(C)[C@@H](C)NC1=NS(=O)(=O)c2sc(Cl)cc2N1 | 6.00 | 6.52 | – | – | 4.12 | – | – | – | – | – | – | – | – | – | – | – | 62 |
| O=S1(=O)NC(NC2CCCCC2)=Nc2cc(Cl)sc21 | 4.59 | 5.10 | – | – | 5.17 | – | – | – | – | – | – | – | – | – | – | – | 40 |
| CCCCCCNC1=NS(=O)(=O)c2sc(Cl)cc2N1 | 5.15 | 6.70 | – | – | 6.82 | – | – | – | – | – | 6.82 | – | – | – | – | – | 67 |
| NC1=NS(=O)(=O)c2sc(Cl)cc2N1 | 4.68 | – | – | – | 3.58 | – | – | – | – | – | 3.58 | – | – | – | – | – | 27 |
| CC(NC1=NS(=O)(=O)c2sc(Cl)cc2N1)C(C)(C)C (racemic) | 6.12 | 4.77 | – | – | 5.70 | – | – | – | – | – | – | – | – | – | – | – | 56 |
| CC(C)CCCC(C)NC1=NS(=O)(=O)c2sc(Cl)cc2N1 (racemic) | 5.31 | 5.70 | – | – | 4.60 | – | – | – | – | – | – | – | – | – | – | – | 72 |
| CCCCCC(C)NC1=NS(=O)(=O)c2sc(Cl)cc2N1 (racemic) | 4.60 | 6.40 | – | – | 5.70 | – | – | – | – | – | – | – | – | – | – | – | 36 |
| CC1=Nc2ccc(Cl)cc2S(=O)(=O)N1 [DIAZOXIDE] | – | 4.11 | 4.68 | 4.69 | – | – | – | – | – | – | 4.89 | 154 | 23 | -26 | 53 | 53 | – |

More lines, in order of rising pIC50 (Beta-TC6 [2]), values ahead:

| pIC50 (Beta-TC6 [2]) | pEC50 [4] | pEC50 (Rattus norvegicus [5]) | pIC50 (Rattus norvegicus [8]) | pEC50 (Rattus norvegicus [9]) | pIC50 [10] | half-life [11] [h] | bioavailability [12] [%] | pIC50 [13] | pIC50 [14] | pEC50 (Rattus norvegicus [16]) | F [12] [%] | Compound | Emax (Beta-TC6 [1]) [%] | Change (Rattus norvegicus [3]) [%] | Reduction (Rattus norvegicus [6]) [%] | Reduction (Rattus norvegicus [7]) [%] | Emax at 10 µM (Beta-TC6 [15]) [%] |
| --- | --- | --- | --- | --- | --- | --- | --- | --- | --- | --- | --- | --- | --- | --- | --- | --- | --- |
| 6.62 | < 4.00 | – | – | 5.10 | – | – | – | – | – | – | – | CCC(CC)CNC1=NS(=O)(=O)c2sc(Cl)cc2N1 | – | – | – | – | 38 |
| 6.66 | 4.39 | – | – | 4.08 | – | – | – | – | – | – | – | CCCC(C)NC1=NS(=O)(=O)c2sc(Cl)cc2N1 (racemic) | – | – | – | – | 56 |
| 6.77 | 6.40 | 4.22 | 7.22 | 3.77 | 2.87 | – | – | 3.41 | 6.64 | – | – | CC(C)(C)NC1=NS(=O)(=O)c2sc(Cl)cc2N1 | 77 | -36 | 85 | 71 | – |
| 6.77 | – | – | – | 4.46 | – | – | – | – | – | – | – | CC(C)C(C)NC1=NS(=O)(=O)c2sc(Cl)cc2N1 (racemic) | – | – | – | – | 79 |
| 6.80 | 5.89 | – | – | 4.19 | – | – | – | – | – | – | – | CCC(C)NC1=NS(=O)(=O)c2sc(Cl)cc2N1 (stereo unspecified) | – | – | – | – | 74 |
| 6.82 | 6.22 | 4.84 | – | 3.92 | – | – | – | – | – | – | – | CC1(NC2=NS(=O)(=O)c3sc(Cl)cc3N2)CC1 [TIFENAZOXIDE] | 69 | -4 | 85 | 77 | – |
| 7.15 | 7.10 | – | – | 5.21 | – | – | – | – | – | – | – | CC1(NC2=NS(=O)(=O)c3sc(Cl)cc3N2)CCCC1 | – | – | – | – | 79 |
| 7.52 | 6.70 | 4.53 | 7.70 | 4.93 | 3.05 | 1.65 | 47 | 3.43 | 6.74 | – | – | CCC(C)(C)NC1=NS(=O)(=O)c2sc(Cl)cc2N1 | 82 | -34 | 87 | 77 | – |
| 7.70 | 7.85 | 5.14 | 8.00 | 5.19 | 3.07 | – | – | 4.97 | 8.52 | – | – | CC1(NC2=NS(=O)(=O)c3sc(Cl)cc3N2)CCC1 | 91 | -48 | 82 | 76 | – |
| 7.70 | 7.00 | – | – | 5.48 | – | – | – | – | – | – | – | CCC1(NC2=NS(=O)(=O)c3sc(Cl)cc3N2)CCC1 | – | – | – | – | 81 |
